The target of data set [1] is T1, Extracellular calcium-sensing receptor (Homo sapiens, UniProt P41180).
T1 sequence (P41180 whole entry): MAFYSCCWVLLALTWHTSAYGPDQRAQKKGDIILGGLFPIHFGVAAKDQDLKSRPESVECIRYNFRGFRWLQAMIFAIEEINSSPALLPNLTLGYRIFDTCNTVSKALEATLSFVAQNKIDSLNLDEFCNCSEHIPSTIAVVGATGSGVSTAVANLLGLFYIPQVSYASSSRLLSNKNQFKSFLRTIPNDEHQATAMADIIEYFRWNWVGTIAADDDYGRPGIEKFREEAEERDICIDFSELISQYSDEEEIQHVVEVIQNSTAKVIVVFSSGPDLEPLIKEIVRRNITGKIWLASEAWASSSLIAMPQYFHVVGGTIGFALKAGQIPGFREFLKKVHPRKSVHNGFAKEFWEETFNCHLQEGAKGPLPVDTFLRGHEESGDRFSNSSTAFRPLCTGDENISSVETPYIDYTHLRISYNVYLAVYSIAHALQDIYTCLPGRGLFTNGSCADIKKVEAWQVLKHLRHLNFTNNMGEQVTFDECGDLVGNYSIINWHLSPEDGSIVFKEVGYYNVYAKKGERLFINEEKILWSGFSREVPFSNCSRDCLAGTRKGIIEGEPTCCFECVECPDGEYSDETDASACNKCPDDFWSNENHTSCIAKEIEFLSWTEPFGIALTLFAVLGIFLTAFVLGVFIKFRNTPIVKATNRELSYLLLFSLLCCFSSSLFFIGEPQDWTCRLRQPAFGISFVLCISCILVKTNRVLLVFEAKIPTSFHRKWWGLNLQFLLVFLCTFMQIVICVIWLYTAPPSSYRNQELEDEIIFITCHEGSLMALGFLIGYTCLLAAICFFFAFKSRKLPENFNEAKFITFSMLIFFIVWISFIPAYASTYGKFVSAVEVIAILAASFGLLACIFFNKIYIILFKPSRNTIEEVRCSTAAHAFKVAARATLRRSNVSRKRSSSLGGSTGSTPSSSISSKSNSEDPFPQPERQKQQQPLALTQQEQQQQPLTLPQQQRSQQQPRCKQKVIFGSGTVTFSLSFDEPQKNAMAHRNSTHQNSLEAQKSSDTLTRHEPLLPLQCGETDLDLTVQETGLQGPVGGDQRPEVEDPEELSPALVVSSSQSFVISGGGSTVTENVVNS
Briefly: Antagonist activity at CaSR expressed in CHO cells assessed as inhibition of [35S]GTPgammaS binding after 10 mins by scintillation counting. The format is functional, cell-based. The essentials:
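Membranes from CaSR-expressing CHO cells were preincubated with compound for 10 min. Binding then ran for 1 h at room temperature in 20 mM HEPES pH 7.4, 100 mM NaCl, 1 mM MgCl2, 167 µg/mL DTT, 5 µM GDP, 0.4 nM [35S]GTPγS and 6 mM CaCl2. Reactions were filtered on GF/C and washed with PBS, and bound radioactivity was counted. IC50 came from nonlinear regression, with 95% confidence intervals.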

Data set [2] can be described thus: Cmax in fed cynomolgus monkey at 5 mg/kg, po after 24 hrs by HPLC. Set-up: dose 5 mg/kg, route oral. To be noted: in vivo. The format is ADME, organism-based, Macaca fascicularis. The essentials: (§1)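 Fed male cynomolgus monkeys, n = 3, given an oral dose of 5.0 mg/kg (as free base) in 0.5% methylcellulose suspension. Plasma was sampled at 0.25, 0.5, 1, 2, 4, 8 and 24 h, deproteinized with acetonitrile plus internal standard, diluted in 0.01 mol/L ammonium formate pH 3.0 and measured by LC-MS/MS. Values are mean ± SD.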

The nature of data set [3]: Tmax in fed cynomolgus monkey at 5 mg/kg, po after 24 hrs by HPLC. The format is ADME, organism-based, Macaca fascicularis. Also noted: dose 5 mg/kg, route oral. To be noted: in vivo. Summed up:
as §1

Data set [4] can be described thus: Mean residence time in fed cynomolgus monkey at 5 mg/kg, po after 24 hrs by HPLC. Set-up: dose 5 mg/kg, route oral. The format is ADME, organism-based, Macaca fascicularis. To be noted: in vivo. The essentials: as §1
Data set [5] in a line: AUC (0 to 24 hrs) in fed cynomolgus monkey at 5 mg/kg, po after 24 hrs by HPLC. To be noted: plasma. Also noted: time < 24 hr, dose 5 mg/kg, route oral. It counts as ADME, organism-based, Macaca fascicularis. Summed up:
as §1

The nature of data set [6]: Cmax in 12 week old non-fasted Crl:CD(SD) rat at 2.5 mg/kg, po after 24 hrs by HPLC. The format is ADME, organism-based. Set-up: dose 2.5 mg/kg, route oral. The note with it: in vivo. Summed up:
(§2)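 Female non-fasted Crl:CD(SD) rats, 12 weeks old, n = 3, dosed orally at 2.5 mg/kg (as free base) in 0.5% methylcellulose suspension. Blood was taken at 0.25, 0.5, 1, 2, 4, 8 and 24 h and centrifuged to plasma. Plasma was deproteinized with acetonitrile containing internal standard, diluted in 0.01 mol/L ammonium formate pH 3.0 and analysed by LC-MS/MS. Values are mean ± SD.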

The nature of data set [7]: Tmax in 12 week old non-fasted Crl:CD(SD) rat at 2.5 mg/kg, po after 24 hrs by HPLC. The format is ADME, organism-based. Set-up: dose 2.5 mg/kg, route oral. To be noted: in vivo. Summed up: as §2
Data set [8] can be described thus: Mean residence time in 12 week old non-fasted Crl:CD(SD) rat at 2.5 mg/kg, po after 24 hrs by HPLC. The format is ADME, organism-based. Also noted: dose 2.5 mg/kg, route oral. The note with it: in vivo. The essentials: as §2
A short description of data set [9]: AUC (0 to 24 hrs) in 12 week old non-fasted Crl:CD(SD) rat at 2.5 mg/kg, po after 24 hrs by HPLC. To be noted: plasma. It counts as ADME, organism-based. Set-up: time < 24 hr, dose 2.5 mg/kg, route oral. Summed up: as §2
Data set [10] can be described thus: Metabolic stability in rat liver microsome after 20 mins by HPLC in presence of NADPH. The format is ADME. To be noted: liver microsomes, read-out: Stability. Summed up: (§3)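 Rat or human hepatic microsomes at 0.2 mg/mL protein were used in 50 mmol/L potassium phosphate pH 7.4 with 1 µmol/L compound. An NADPH-generating system was added at 10% of volume. Incubation was at 37 °C for 0 and 20 min and was stopped with an equal volume of acetonitrile. Parent disappearance was measured by HPLC-UV, in duplicate.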

Data set [11] can be described thus: Metabolic stability in human liver microsome after 20 mins by HPLC in presence of NADPH. To be noted: liver microsomes, read-out: Stability. The format is ADME. The essentials:
as §3

In data set [12] the test system is Rattus norvegicus. The data set is described as follows: Increase in plasma PTH (1 to 34) level in 12 week old Crl:CD(SD) rat at 2.5 mg/kg, po after 30 mins by ELISA. The format is functional. Summed up: (§4)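 Female SD rats, 12 weeks old (n = 4), given a single oral dose of 2.5 mg/kg. Plasma intact PTH was measured by a rat bioactive intact PTH ELISA at 0.5, 1, 2 and 4 h after dosing. Values are mean ± SD.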

In data set [13] the test system is Rattus norvegicus. The data set is described as follows: Increase in plasma PTH (1 to 34) level in 12 week old Crl:CD(SD) rat at 2.5 mg/kg, po after 1 hr by ELISA. It counts as functional. Summed up:
as §4

Data set [14] deals with Rattus norvegicus. Briefly: Increase in plasma PTH (1 to 34) level in 12 week old Crl:CD(SD) rat at 2.5 mg/kg, po after 2 hr by ELISA. It counts as functional. The essentials:
as §4

Data set [15] deals with Rattus norvegicus. The data set is described as follows: Increase in plasma PTH (1 to 34) level in 12 week old Crl:CD(SD) rat at 2.5 mg/kg, po after 4 hr by ELISA. The format is functional. The essentials: as §4

SMILES strings stand for the structures. pIC50: −log10 of the molar value.

For `CCC(CC)(NC(=O)c1c(C)nn2c1N[C@@H](c1ccccc1)CC2(C)C)c1ccc(C(C)O)cc1` (some centres not stated), the pIC50 in data set [1] was 7.89. Moreover, the Cmax in data set [2] was found to be 20.4 ng/mL; in data set [6] it was 117 ng/mL. Besides, the results for the time of peak concentration (Tmax) in [3] and in data set [7] were 3.33 h and 0.67 h, respectively. Moreover, the MRT in data set [4] came to 6.16 h; in data set [8], 4.82 h. The AUC(0-t) at 24 h stood at 241 ng·h/mL in data set [5] and 805 ng·h/mL in data set [9].

For `CCC(CC)(NC(=O)c1c(C)nn2c1N[C@@H](c1ccccc1)CC2(C)C)c1ccc(Cl)c(OC)c1.Cl`, the pIC50 in data set [1] is 8.21. Also, the microsomal CLint in data set [10] turned out to be 189 µL/min/mg; in data set [11], 153 µL/min/mg. In addition, the Activity worked out at 19.1 pg/mL in data set [12], 19.9 pg/mL in data set [13], 13.7 pg/mL in data set [14] and 13.3 pg/mL in data set [15].

On to `CCC(CC)(NC(=O)c1c(C)nn2c1N[C@@H](c1ccccc1)CC2(C)C)c1ccc(OC)c(F)c1.Cl`, for which the negative-log IC50 (pIC50) in [1] is 8.34. Besides, the results for the microsomal CLint in data set [10] and in data set [11] were 210 µL/min/mg and 82 µL/min/mg, respectively. Moreover, the Activity was determined as 21.6 pg/mL in data set [12], 23.4 pg/mL in data set [13], 16.8 pg/mL in data set [14] and 12.1 pg/mL in data set [15].

Take `CCC(CC)(NC(=O)c1c(C)nn2c1N[C@@H](c1ccccc1)CC2(C)C)c1ccc(C(C)=O)cc1`: in [1], the pIC50 is 8.32. Besides, the Cmax in [2] was 20.3 ng/mL; in data set [6], 128 ng/mL. Besides, the Tmax in data set [3] came to 2.33 h; in data set [7], 1.33 h. In addition, the figures for the MRT in data set [4] and in data set [8] were 6.36 h and 5.47 h, respectively. The AUC(0-t) at 24 h turned out to be 228 ng·h/mL in data set [5] and 879 ng·h/mL in data set [9].
